In ChEMBL document CHEMBL1811845, “Modulation of GABAA-receptors by honokiol and derivatives: subtype selectivity and structure-activity relationship” (J Med Chem, 2011):

Legend:
Oocyte = assay: Modulation of GABA alpha1beta2gamma2s receptor expressed in Xenopus laevis oocytes assessed as potentiation of GABA-induced chloride current at holding potential -70 mV at 10 uM by two-microelectrode voltage clamp technique in presence of 300 nM of Diazepam relative to GABA; format: cell-based
[1] = molecular target: Gamma-aminobutyric acid receptor subunit alpha-1/ beta-1 (Homo sapiens) (UniProt P14867+P18505); assay: Modulation of GABA Aalpha1beta1 receptor expressed in Xenopus laevis oocytes assessed as potentiation of GABA-induced chloride current at holding potential -70 mV by two-microelectrode voltage clamp technique relative to GABA; format: cell-based; conditions: Oocyte
Procedure, shortened: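 Stage V–VI female Xenopus oocytes were defolliculated with collagenase and injected with α1 and β1 cRNA at a 3:1 ratio. Oocytes were held at 18 °C in ND96, pH 7.4. Enhancement was (I(GABA+compound)/IGABA)−1, and EC50 and nH came from Hill fits. DMSO was ≤0.3% and matched in controls.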

[2] = molecular target: T1, GABA-A receptor; GABA-A site (alpha1/beta2 interface) (Homo sapiens, UniProt P14867+P47870); assay: Modulation of GABA Aalpha1beta2 receptor expressed in Xenopus laevis oocytes assessed as potentiation of GABA-induced chloride current at holding potential -70 mV by two-microelectrode voltage clamp technique; format: cell-based, Oocyte
T1 sequence (P14867 whole entry): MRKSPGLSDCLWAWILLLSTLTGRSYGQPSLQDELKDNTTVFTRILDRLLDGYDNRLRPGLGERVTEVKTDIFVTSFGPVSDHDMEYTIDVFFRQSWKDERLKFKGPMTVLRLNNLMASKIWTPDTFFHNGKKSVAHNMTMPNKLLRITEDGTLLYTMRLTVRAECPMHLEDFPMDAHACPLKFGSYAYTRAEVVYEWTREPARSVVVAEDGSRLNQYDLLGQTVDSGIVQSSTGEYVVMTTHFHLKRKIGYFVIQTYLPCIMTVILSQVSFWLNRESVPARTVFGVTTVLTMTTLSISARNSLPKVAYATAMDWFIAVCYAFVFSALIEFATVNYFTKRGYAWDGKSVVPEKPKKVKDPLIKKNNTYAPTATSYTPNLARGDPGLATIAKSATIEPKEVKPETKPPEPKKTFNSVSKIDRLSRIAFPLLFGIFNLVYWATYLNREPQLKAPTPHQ
T1 sequence (P47870 whole entry): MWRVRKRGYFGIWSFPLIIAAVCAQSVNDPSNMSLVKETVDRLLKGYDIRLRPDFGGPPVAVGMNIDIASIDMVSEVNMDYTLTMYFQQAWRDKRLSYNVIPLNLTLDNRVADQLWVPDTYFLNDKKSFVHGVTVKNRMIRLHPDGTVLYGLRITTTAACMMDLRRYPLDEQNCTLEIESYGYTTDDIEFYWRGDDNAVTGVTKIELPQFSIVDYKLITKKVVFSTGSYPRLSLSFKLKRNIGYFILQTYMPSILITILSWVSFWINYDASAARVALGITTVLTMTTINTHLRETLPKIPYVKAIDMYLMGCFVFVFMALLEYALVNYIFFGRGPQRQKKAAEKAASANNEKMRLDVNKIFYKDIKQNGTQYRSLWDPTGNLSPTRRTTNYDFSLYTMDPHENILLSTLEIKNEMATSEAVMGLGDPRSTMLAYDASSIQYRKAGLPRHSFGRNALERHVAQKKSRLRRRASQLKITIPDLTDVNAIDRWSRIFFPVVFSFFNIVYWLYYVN
Procedure, shortened: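 Stage V–VI Xenopus oocytes, defolliculated with 2 mg/mL collagenase, injected with α(1, 2, 3 or 5) and β2 cRNAs mixed 1:1, then kept at 18 °C in ND96 (pH 7.4). Enhancement = I(GABA+compound)/IGABA − 1. Curves were Hill-fitted for EC50. Bath DMSO was at most 0.3%, matched in controls.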

[3] = molecular target: GABA-A receptor; GABA-A site (alpha1/beta2 interface) (Homo sapiens) (UniProt P14867+P47870); assay: Modulation of GABA Aalpha1beta2 receptor expressed in Xenopus laevis oocytes assessed as potentiation of GABA-induced chloride current at holding potential -70 mV by two-microelectrode voltage clamp technique relative to GABA; format: cell-based; conditions: Oocyte
Procedure, shortened: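 Oocytes were injected with α1, α2, α3 or α5 plus β2 cRNA at a 1:1 ratio and stored at 18 °C in ND96, pH 7.4. Enhancement was (I(GABA+compound)/IGABA)−1, and concentration-response data were Hill-fitted for EC50 and nH. Matched DMSO was ≤0.3%.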

[4] = molecular target: T2, Gamma-aminobutyric acid receptor subunit alpha-1/ beta-1 (Homo sapiens, UniProt P14867+P18505); assay: Modulation of GABA Aalpha1beta1 receptor expressed in Xenopus laevis oocytes assessed as potentiation of GABA-induced chloride current at holding potential -70 mV by two-microelectrode voltage clamp technique; format: cell-based, Oocyte
T2 sequence (P14867 whole entry): T1 sequence (P14867 whole entry)
T2 sequence (P18505 whole entry): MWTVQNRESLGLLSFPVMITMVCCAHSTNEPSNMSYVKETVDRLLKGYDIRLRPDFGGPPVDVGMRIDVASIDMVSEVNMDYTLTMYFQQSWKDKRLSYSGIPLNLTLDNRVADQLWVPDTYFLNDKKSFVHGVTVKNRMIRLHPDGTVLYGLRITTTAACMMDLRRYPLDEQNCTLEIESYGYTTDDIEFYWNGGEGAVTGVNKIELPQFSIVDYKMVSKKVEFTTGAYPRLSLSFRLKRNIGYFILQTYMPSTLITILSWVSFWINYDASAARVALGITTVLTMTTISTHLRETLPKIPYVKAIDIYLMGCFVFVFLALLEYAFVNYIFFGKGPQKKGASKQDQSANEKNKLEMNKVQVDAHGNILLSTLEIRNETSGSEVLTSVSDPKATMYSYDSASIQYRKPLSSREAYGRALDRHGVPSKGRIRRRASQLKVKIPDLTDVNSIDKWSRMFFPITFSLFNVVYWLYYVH
Procedure, shortened: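 Stage V–VI Xenopus oocytes were injected with subunit cRNAs, with α1 and β1 mixed 3:1 for α1β1, and kept at +18 °C in modified ND96 at pH 7.4. Two-electrode voltage clamp was run at -70 mV and ambient temperature. Test GABA gave 3–7% of maximal current, set for each oocyte. Enhancement was (I(GABA+compound)/IGABA) − 1. EC50 came from a Hill fit. DMSO (max 0.3%) was matched in controls.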

C=CCc1ccc(O)c(-c2ccc(O)c(CC=C)c2)c1 [HONOKIOL]
Activity (Oocyte): 244%
Smax [1]: 260%
EC50 [2]: 39.3 µM
Smax [3]: 1030%
EC50 [4]: 57 µM
